Publication PMC3625964 (Journal of medicinal chemistry, 2013)
Marks after values point to notes of the source that are not given here.

Legend:
FXIa-DEGR = FXIa-DEGR (Homo sapiens, UniProt P03951); test: Fluorescence titration of active site labeled FXIa; assay type: binding; conditions: 250 nM FXIa-DEGR, pH 7.4, 37 °C; for ΔFMAX: 547 nm
Procedure, shortened: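 Plasma-derived human FXIa with a dansyl active-site label (FXIa-DEGR, 250 nM) in 50 mM Tris-HCl pH 7.4, 150 mM NaCl, 0.1% PEG8000 at 37 °C was titrated with aliquots of test compound in the same buffer. Emission at 547 nm (excitation 345 nm) was tracked. Hill-equation fits gave KD,app, n and ΔFMAX. At least two runs were done.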

human plasma [1] = test: Activated partial thromboplastin time; assay type: biochemical
Procedure, shortened: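 Citrated pooled normal human plasma was mixed with test compound and prewarmed APTT reagent (0.2% ellagic acid) and incubated 4 min at 37 °C. Clotting was started with prewarmed 25 mM CaCl2, and clot time was read on a fibrometer. Runs were in duplicate. A quadratic trend line of clot time versus concentration gave the concentration doubling clotting time.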

human plasma [2] = test: Prothrombin time; assay type: biochemical
Procedure, shortened: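 One-stage recalcification assay. Test compound was brought up in citrated pooled normal human plasma and held 30 s at 37 °C. Prewarmed reconstituted thromboplastin-D was added, and clot time was read on a fibrometer. Runs were in duplicate and the mean of two is reported. A quadratic trend line gave the concentration needed to double clotting time.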

FXIa-CD = FXIa-CD (Homo sapiens, UniProt P03951, C500S); test: Inhibition of recombinant wild type FXIa catalytic domain; assay type: biochemical; conditions: catalytic domain alone
Sequence of FXIa-CD (P03951 388-625 C500S): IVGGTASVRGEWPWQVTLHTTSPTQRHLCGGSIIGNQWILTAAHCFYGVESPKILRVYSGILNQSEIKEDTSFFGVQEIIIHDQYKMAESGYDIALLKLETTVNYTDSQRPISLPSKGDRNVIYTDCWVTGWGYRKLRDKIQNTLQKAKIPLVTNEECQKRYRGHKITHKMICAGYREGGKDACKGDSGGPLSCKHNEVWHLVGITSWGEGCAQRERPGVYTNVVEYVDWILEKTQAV
Procedure, shortened: (§1)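 Human FXI cDNA with Cys362Ser/Cys482Ser, so the catalytic domain separates from the heavy chain, carried alanine substitutions at 170-helix residues (single or combined). It was stably expressed in HEK-293 with serum-free medium and purified on anti-FXI 1G5.12 affinity. It was activated with 5 μg/ml FXIIa at 37 °C, and the catalytic domain was isolated on 1G5.12. Dose-response used S2366 hydrolysis in 50 mM Tris-HCl pH 7.4, 150 mM NaCl, 0.1% PEG8000, 0.02% Tween80 at 37 °C, with logistic fits.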

[3] = tested on: Lys529Ala,Arg530Ala,Arg532Ala FXIa-CD; test: Inhibition of FXIa-CD triple mutant; assay type: biochemical, human; conditions: Arg532Ala vs FXIa-CD
Procedure, shortened: as §1

Lys535Ala FXIa-CD = Lys535Ala FXIa-CD (Homo sapiens, UniProt P03951, C500S/K553A); test: Inhibition of Lys535Ala FXIa-CD mutant; assay type: biochemical
Sequence of Lys535Ala FXIa-CD (P03951 388-625 C500S/K553A): as the sequence (P03951 388-625 C500S) above, with K166A counted along it
Procedure, shortened: as §1

Lys539Ala FXIa-CD = Lys539Ala FXIa-CD (Homo sapiens, UniProt P03951, C500S/K557A); test: Inhibition of Lys539Ala FXIa-CD mutant; assay type: biochemical
Sequence of Lys539Ala FXIa-CD (P03951 388-625 C500S/K557A): as the sequence (P03951 388-625 C500S) above, with K170A counted along it
Procedure, shortened: as §1

[4] = biological target: FXIa–CD containing Lys529Ala,Arg530Ala,Arg532Ala triple mutations (Homo sapiens, UniProt P03951, C500S/K547A/R548A/R550A); test: Polybrene competition, S2366 hydrolysis, FXIa-CD triple mutant; assay type: biochemical; conditions: 30 μM polybrene
Sequence of FXIa–CD containing Lys529Ala,Arg530Ala,Arg532Ala triple mutations (P03951 388-625 C500S/K547A/R548A/R550A): as the sequence (P03951 388-625 C500S) above, with K160A, R161A, R163A counted along it
Procedure, shortened: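 Recombinant FXIa catalytic domain bearing Lys529Ala/Arg530Ala/Arg532Ala (HEK-293 expressed, affinity purified, FXIIa-activated) was tested alongside full-length FXIa and wild-type catalytic domain. Proteolytic activity was measured by S2366 hydrolysis in the presence of 30 μM polybrene and 3 μM test compound.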

human factor XIa [5] = biological target: T1, human factor XIa (Homo sapiens, UniProt P03951); test: Direct inhibition of FXIa, chromogenic substrate; assay type: biochemical
T1 sequence (P03951 388-625 limits assumed): as the sequence (P03951 388-625 C500S) above, with S113C counted along it
T1 sequence (P03951 19-387 partner limits assumed): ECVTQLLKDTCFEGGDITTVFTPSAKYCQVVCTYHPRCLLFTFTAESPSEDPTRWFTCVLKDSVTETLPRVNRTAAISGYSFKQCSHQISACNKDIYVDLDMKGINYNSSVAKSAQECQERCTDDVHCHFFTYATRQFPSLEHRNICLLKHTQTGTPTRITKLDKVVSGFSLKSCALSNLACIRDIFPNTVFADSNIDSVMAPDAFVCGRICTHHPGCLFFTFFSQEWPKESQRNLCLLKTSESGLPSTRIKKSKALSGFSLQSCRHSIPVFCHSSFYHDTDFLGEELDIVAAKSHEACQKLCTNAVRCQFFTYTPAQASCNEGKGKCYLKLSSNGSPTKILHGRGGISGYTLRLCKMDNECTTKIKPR

human factor XIa [6] = biological target: T1, human factor XIa; test: Michaelis-Menten kinetics of S2366 hydrolysis by FXIa in presence of 14S; assay type: biochemical

Sequence of FXIa-DEGR (P03951 388-625 limits assumed): as the sequence (P03951 388-625 C500S) above, with S113C counted along it
Sequence of FXIa-DEGR (P03951 19-387 partner limits assumed): as the sequence (P03951 19-387 partner limits assumed) above

Hill coefficient n (FXIa-DEGR) | ΔFMAX (FXIa-DEGR) | SMILES | prolongation of APTT (human plasma [1]) | activity in the PT assay (human plasma [2]; human plasma) | also measured
6.4 ± 2.0 | 90 ± 3% | O=c1c2ccccc2nc(-c2ccc(OS(=O)(=O)O)cc2)n1CCCCCCn1cc(Cn2c(-c3ccc(OS(=O)(=O)O)cc3)nc3ccccc3c2=O)nn1 [Inhibitor 16S] | dose-dependent prolongation | much less active | 2 × PT (concentration to double clotting time) (human plasma [2]; citrated human plasma): >2000 µM; inhibition of FXIa-CD compared with wild-type enzyme (FXIa-CD): as potently as the wild-type enzyme; reduction in potency [3]: approximately 5 fold; change in IC50 from wild-type FXIa-CD (Lys535Ala FXIa-CD): no change in IC50; change in IC50 from wild-type FXIa-CD (Lys539Ala FXIa-CD): no change in IC50; loss in inhibition by addition of polybrene [4]: 1.45 fold
7.9 ± 1.9 | 66 ± 2 ^b % | O=c1c2ccccc2nc(-c2ccc(OS(=O)(=O)O)cc2)n1CCCCn1cc(Cn2c(-c3ccc(OS(=O)(=O)O)cc3)nc3ccccc3c2=O)nn1 [Inhibitor 13S] | dose-dependent prolongation | reasonable dose-dependent prolongation of clotting time | 2-fold increase in PT (concentration) (human plasma [2]; human plasma, calculated from trend line): about 1.12 mM

The next lines start with the compound.

SMILES | Hill coefficient n (FXIa-DEGR) | ΔFMAX (FXIa-DEGR) | prolongation of APTT (human plasma [1]) | activity in the PT assay (human plasma [2]; human plasma) | also measured
O=c1c2ccccc2nc(-c2ccc(OS(=O)(=O)O)cc2)n1Cc1cn(CCn2cc(Cn3c(-c4ccc(OS(=O)(=O)O)cc4)nc4ccccc4c3=O)nn2)nn1 [Inhibitor 28S] | – | – | – | – | IC50 (human factor XIa [5]): < 100 µM; fold less potent than 15S (human factor XIa [5]; versus 15S): approximately 6 fold
CC(=O)Oc1cccc(-c2nc3ccccc3c(=O)n2Cc2cn(CCCCn3c(-c4cccc(OS(=O)(=O)O)c4)nc4ccccc4c3=O)nn2)c1 [Inhibitor 7S] | – | – | – | – | inhibition of factor XIa (in words) (human factor XIa [5]; pH 7.4, 37 °C): inactive
O=c1c2ccccc2nc(-c2ccc(OS(=O)(=O)O)cc2)n1CCCCCn1cc(Cn2c(-c3ccc(OS(=O)(=O)O)cc3)nc3ccccc3c2=O)nn1 [Inhibitor 15S] | 6.8 ± 2.7 | 72 ± 2% | dose-dependent prolongation | much less active | –
O=c1c2ccccc2nc(-c2cccc(OS(=O)(=O)O)c2)n1CCCCn1cc(Cn2c(-c3ccc(OS(=O)(=O)O)cc3)nc3ccccc3c2=O)nn1 [Inhibitor 14S] | 9.0 ± 1.1 | 57 ± 2% | – | – | mechanism of factor XIa inhibition (human factor XIa [6]): non-competitive; VMAX of substrate hydrolysis (human factor XIa [6]; 135 μM 14S, pH 7.4, 37 °C): 5.1±0.5 mAU/min
